Reference: ChEMBL document CHEMBL5724801, “EUbOPEN Chemogenomics Library - Multiplex” (2024)
Values joined by “and” are separate entries in the source; they are usually repeats but may differ in a detail not shown here. Equal values may be shown once.

Key:
Assay type in all cases: toxicity, cell-based
Fibroblast = assay: Multiplex assay against human fibroblast
Summary of the method: (§1)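 Cells were classed with CellPathfinder machine-learning gating, first as Hoechst high-intensity objects or normal cells, then (normal cells) as healthy, pyknosed or fragmented nuclei, and finally (pyknosed cells) as mitotic or apoptotic. Staining of live cells at seeding used Hoechst33342, BioTracker Green Microtubule Cytoskeleton Dye, MitoTracker Red and Annexin V Alexa Fluor 680, with imaging on a CQ1 microscope at 37°C and 5% CO2 after compound addition. Tubulin, mitochondrial-mass and membrane-permeability phenotypes are per cents of healthy-nucleus cells.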

HEK-293T = assay: Multiplex assay against HEK293T; conditions: human; summary of the method: as §1
U2OS = assay: Multiplex assay against U2OS; conditions: human; summary of the method: as §1
[1] = 12 h, 1 µM, compound concentration 1 uM
[2] = 12 h, 10 µM, compound concentration 10 uM
[3] = 24 h, 1 µM, compound concentration 1 uM
[4] = 24 h, 10 µM, compound concentration 10 uM
[5] = 48 h, 1 µM, compound concentration 1 uM
[6] = 48 h, 10 µM, compound concentration 10 uM

COc1ccccc1N1CCN(CCCCNC(=O)c2ccc3ccccc3c2)CC1.Cl
Population Apoptotic (%) (Fibroblast; [1]): 52% and 40%
Population Fragmented Nuclei (%) (Fibroblast; [1]): 19% and 20%
Population Healthy Nuclei (%) (Fibroblast; [1]): 68% and 63%
Population Mitotic Cells (%) (Fibroblast; [1]): 47% and 59%
Population Normal (%) (Fibroblast; [1]): 95% and 96%
Population Tubulin-Different-Phenotype (%) (Fibroblast; [1]): 35% and 42%
Total Cell Count (Fibroblast; [1]): 194 and 148
Population Apoptotic (%) (Fibroblast; [2]): 58% and 39%
Population Fragmented Nuclei (%) (Fibroblast; [2]): 32% and 40%
Population Healthy Nuclei (%) (Fibroblast; [2]): 52% and 34%
Population Mitotic Cells (%) (Fibroblast; [2]): 41% and 60%
Population Normal (%) (Fibroblast; [2]): 96% and 89%
Population Tubulin-Different-Phenotype (%) (Fibroblast; [2]): 79% and 90%
Total Cell Count (Fibroblast; [2]): 194 and 144
Population Apoptotic (%) (Fibroblast; [3]): 39% and 60%
Population Fragmented Nuclei (%) (Fibroblast; [3]): 14% and 26%
Population Healthy Nuclei (%) (Fibroblast; [3]): 73% and 60%
Population Mitotic Cells (%) (Fibroblast; [3]): 60% and 40%
Population Normal (%) (Fibroblast; [3]): 98% and 96%
Population Tubulin-Different-Phenotype (%) (Fibroblast; [3]): 31% and 40%
Total Cell Count (Fibroblast; [3]): 193 and 156
Population Apoptotic (%) (Fibroblast; [4]): 66% and 69%
Population Fragmented Nuclei (%) (Fibroblast; [4]): 32% and 41%
Population Healthy Nuclei (%) (Fibroblast; [4]): 56% and 41%
Population Mitotic Cells (%) (Fibroblast; [4]): 33% and 30%
Population Normal (%) (Fibroblast; [4]): 95% and 91%
Population Tubulin-Different-Phenotype (%) (Fibroblast; [4]): 85% and 81%
Total Cell Count (Fibroblast; [4]): 206 and 154
Population Apoptotic (%) (Fibroblast; [5]): 42% and 29%
Population Fragmented Nuclei (%) (Fibroblast; [5]): 21% and 34%
Population Healthy Nuclei (%) (Fibroblast; [5]): 70% and 54%
Population Mitotic Cells (%) (Fibroblast; [5]): 57% and 70%
Population Normal (%) (Fibroblast; [5]): 96% and 95%
Population Tubulin-Different-Phenotype (%) (Fibroblast; [5]): 38% and 39%
Total Cell Count (Fibroblast; [5]): 199 and 167
Population Apoptotic (%) (Fibroblast; [6]): 73% and 75%
Population Fragmented Nuclei (%) (Fibroblast; [6]): 33% and 38%
Population Healthy Nuclei (%) (Fibroblast; [6]): 57% and 56%
Population Mitotic Cells (%) (Fibroblast; [6]): 26% and 25%
Population Tubulin-Different-Phenotype (%) (Fibroblast; [6]): 89% and 82%
Total Cell Count (Fibroblast; [6]): 224 and 168
Population Apoptotic (%) (HEK-293T; [1]): 45% and 36%
Population Fragmented Nuclei (%) (HEK-293T; [1]): 7% and 6%
Population Healthy Nuclei (%) (HEK-293T; [1]): 81% and 79%
Population Hoechst High Intensity Objects (%) (HEK-293T; [1]): 6% and 5%
Population Mitochondria Different-Phenotype (%) (HEK-293T; [1]): 53% and 76%
Population Mitotic Cells (%) (HEK-293T; [1]): 54% and 63%
Population Normal (%) (HEK-293T; [1]): 93% and 94%
Population Tubulin-Different-Phenotype (%) (HEK-293T; [1]): 41% and 35%
Total Cell Count (HEK-293T; [1]): 430 and 354
Population Apoptotic (%) (HEK-293T; [2]): 71% and 70%
Population Fragmented Nuclei (%) (HEK-293T; [2]): 4% and 7%
Population Healthy Nuclei (%) (HEK-293T; [2]): 69% and 75%
Population Hoechst High Intensity Objects (%) (HEK-293T; [2]): 16% and 15%
Population Mitochondria Different-Phenotype (%) (HEK-293T; [2]): 90% and 93%
Population Mitotic Cells (%) (HEK-293T; [2]): 28% and 29%
Population Normal (%) (HEK-293T; [2]): 83% and 84%
Population Tubulin-Different-Phenotype (%) (HEK-293T; [2]): 75% and 72%
Total Cell Count (HEK-293T; [2]): 321 and 256
Population Apoptotic (%) (HEK-293T; [3]): 27% and 36%
Population Fragmented Nuclei (%) (HEK-293T; [3]): 8% and 7%
Population Healthy Nuclei (%) (HEK-293T; [3]): 78% and 82%
Population Hoechst High Intensity Objects (%) (HEK-293T; [3]): 6%
Population Mitochondria Different-Phenotype (%) (HEK-293T; [3]): 38% and 62%
Population Mitotic Cells (%) (HEK-293T; [3]): 72% and 63%
Population Normal (%) (HEK-293T; [3]): 93%
Population Tubulin-Different-Phenotype (%) (HEK-293T; [3]): 32% and 26%
Total Cell Count (HEK-293T; [3]): 561 and 444
Population Apoptotic (%) (HEK-293T; [4]): 56% and 60%
Population Fragmented Nuclei (%) (HEK-293T; [4]): 7% and 10%
Population Healthy Nuclei (%) (HEK-293T; [4]): 74% and 69%
Population Hoechst High Intensity Objects (%) (HEK-293T; [4]): 13% and 17%
Population Mitochondria Different-Phenotype (%) (HEK-293T; [4]): 96% and 94%
Population Mitotic Cells (%) (HEK-293T; [4]): 43% and 39%
Population Normal (%) (HEK-293T; [4]): 86% and 82%
Population Tubulin-Different-Phenotype (%) (HEK-293T; [4]): 87% and 66%
Total Cell Count (HEK-293T; [4]): 393 and 276
Population Apoptotic (%) (HEK-293T; [5]): 20% and 46%
Population Healthy Nuclei (%) (HEK-293T; [5]): 81% and 78%
Population Hoechst High Intensity Objects (%) (HEK-293T; [5]): 3% and 5%
Population Mitochondria Different-Phenotype (%) (HEK-293T; [5]): 34% and 37%
Population Mitotic Cells (%) (HEK-293T; [5]): 79% and 53%
Population Normal (%) (HEK-293T; [5]): 96% and 94%
Population Tubulin-Different-Phenotype (%) (HEK-293T; [5]): 20% and 22%
Total Cell Count (HEK-293T; [5]): 841 and 635
Population Apoptotic (%) (HEK-293T; [6]): 60% and 78%
Population Fragmented Nuclei (%) (HEK-293T; [6]): 8%
Population Healthy Nuclei (%) (HEK-293T; [6]): 77% and 78%
Population Hoechst High Intensity Objects (%) (HEK-293T; [6]): 8% and 10%
Population Mitochondria Different-Phenotype (%) (HEK-293T; [6]): 88% and 92%
Population Mitotic Cells (%) (HEK-293T; [6]): 40% and 21%
Population Normal (%) (HEK-293T; [6]): 91% and 89%
Population Tubulin-Different-Phenotype (%) (HEK-293T; [6]): 73% and 71%
Total Cell Count (HEK-293T; [6]): 519 and 329
Population Apoptotic (%) (U2OS; [1]): 68% and 42%
Population Fragmented Nuclei (%) (U2OS; [1]): 18% and 17%
Population Healthy Nuclei (%) (U2OS; [1]): 69% and 75%
Population Mitochondria Different-Phenotype (%) (U2OS; [1]): 8% and 15%
Population Mitotic Cells (%) (U2OS; [1]): 31% and 57%
Population Normal (%) (U2OS; [1]): 95% and 97%
Total Cell Count (U2OS; [1]): 243 and 99
Population Apoptotic (%) (U2OS; [2]): 78% and 65%
Population Fragmented Nuclei (%) (U2OS; [2]): 30% and 17%
Population Healthy Nuclei (%) (U2OS; [2]): 39% and 51%
Population Mitochondria Different-Phenotype (%) (U2OS; [2]): 80% and 94%
Population Mitotic Cells (%) (U2OS; [2]): 21% and 34%
Population Normal (%) (U2OS; [2]): 91% and 93%
Population Pyknosed Nuclei (%) (U2OS; [2]): 30%
Total Cell Count (U2OS; [2]): 222 and 111
Population Apoptotic (%) (U2OS; [3]): 78% and 80%
Population Fragmented Nuclei (%) (U2OS; [3]): 18% and 21%
Population Healthy Nuclei (%) (U2OS; [3]): 68%
Population Mitochondria Different-Phenotype (%) (U2OS; [3]): 9% and 11%
Population Mitotic Cells (%) (U2OS; [3]): 21% and 20%
Population Normal (%) (U2OS; [3]): 96% and 98%
Population Pyknosed Nuclei (%) (U2OS; [3]): 9%
Total Cell Count (U2OS; [3]): 262 and 103
Population Apoptotic (%) (U2OS; [4]): 90% and 100%
Population Fragmented Nuclei (%) (U2OS; [4]): 35% and 19%
Population Healthy Nuclei (%) (U2OS; [4]): 32% and 61%
Population Mitochondria Different-Phenotype (%) (U2OS; [4]): 78% and 93%
Population Mitotic Cells (%) (U2OS; [4]): 10% and 0%
Population Normal (%) (U2OS; [4]): 93%
Population Pyknosed Nuclei (%) (U2OS; [4]): 31%
Total Cell Count (U2OS; [4]): 234 and 125
Population Apoptotic (%) (U2OS; [5]): 72% and 88%
Population Fragmented Nuclei (%) (U2OS; [5]): 19% and 17%
Population Healthy Nuclei (%) (U2OS; [5]): 71% and 64%
Population Mitochondria Different-Phenotype (%) (U2OS; [5]): 3%
Population Mitotic Cells (%) (U2OS; [5]): 27% and 12%
Population Normal (%) (U2OS; [5]): 95% and 96%
Population Pyknosed Nuclei (%) (U2OS; [5]): 9%
Total Cell Count (U2OS; [5]): 362 and 144
Population Apoptotic (%) (U2OS; [6]): 93% and 86%
Population Fragmented Nuclei (%) (U2OS; [6]): 38% and 23%
Population Healthy Nuclei (%) (U2OS; [6]): 27% and 37%
Population Mitochondria Different-Phenotype (%) (U2OS; [6]): 69% and 77%
Population Mitotic Cells (%) (U2OS; [6]): 6% and 13%
Population Normal (%) (U2OS; [6]): 91% and 87%
Population Pyknosed Nuclei (%) (U2OS; [6]): 34% and 39%
Total Cell Count (U2OS; [6]): 256 and 111
